According to ChEMBL document CHEMBL2396515, “Quercetin-POC conjugates: Differential stability and bioactivity profiles between breast cancer (MCF-7) and colorectal carcinoma (HCT116) cell lines” (Bioorg Med Chem, 2013):
Active and inactive are the calls of the source. The calls are words filed in the database; no cut-off is given here.

Assays:
[1] = Metabolic stability in human MCF7 cells assessed as compound remaining at 30 uM after 1 hr by HPLC analysis; format: ADME, cell-based; settings: read-out: Stability
Method in brief: (§1)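 MCF-7 or HCT116 cells were seeded at 2×10^5 per well and grown 24 h at 37 °C, 5% CO2, then given 30 µM conjugate. At 1, 3, 6 and 12 h cells were PBS-washed, trypsinized, sonicated and filtered. Lysates were run on C18 HPLC (UV 340 nm). Each species is reported as a percentage of integrated peak area; peaks were identified by MALDI-TOF MS.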

HCT-116 [2] = test: Drug metabolism in human HCT116 cells assessed as quercetin sulfate level at 30 uM after 1 hr by HPLC analysis; format: ADME, cell-based; settings: hct-116, 1 h; method in brief: as §1
HCT-116 [3] = test: Drug metabolism in human HCT116 cells assessed as methyl quercetin level at 30 uM after 1 hr by HPLC analysis; format: ADME, cell-based; settings: hct-116, 1 h; method in brief: as §1
[4] = Solubility of the compound in DMEM cell-free cell culture medium up to 100 uM; format: physicochemical
Method in brief: (§2)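 DMSO stocks ([…]–10 mM) were serially diluted into PBS pH 7.4 or DMEM with 10% FBS to final 0.5, 5, 25, 50, 100, 200 µM (2% DMSO) and 300 µM (3% DMSO). Solubility was judged by forward light scattering in a laser nephelometer.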

MCF7 [5] = test: Drug metabolism in human MCF7 cells assessed as quercetin-glucuronide level at 30 uM after 12 hrs by HPLC analysis; format: ADME, cell-based; settings: mcf7, 12 h; method in brief: as §1
HCT-116 [6] = test: Drug metabolism in human HCT116 cells assessed as quercetin-glucuronide level at 30 uM after 3 hrs by HPLC analysis; format: ADME, cell-based; settings: hct-116, 3 h; method in brief: as §1
[7] = Half life of the compound in DMEM cell-free cell culture medium at 50 uM by HPLC analysis; format: physicochemical
Method in brief: (§3)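 Conjugates diluted from a 10 mM DMSO stock to 50 µM final in cell-free culture medium (DMEM with 10% FBS), held at 37 °C. Samples were taken at 0, 1, 3, 6, 12, 24, 48 and 96 h, vortexed, and run on C18 reverse-phase HPLC with an acetonitrile/0.1% formic acid gradient at 1 mL/min, detected by UV at 340 nm.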

[8] = Metabolic stability in human MCF7 cells assessed as compound remaining at 30 uM after 6 hrs by HPLC analysis; format: ADME, cell-based; settings: read-out: Stability; method in brief: as §1
MCF7 [9] = test: Drug metabolism in human MCF7 cells assessed as methyl quercetin level at 30 uM after 1 hr by HPLC analysis; format: ADME, cell-based; settings: mcf7, 1 h; method in brief: as §1
HCT-116 [10] = test: Drug metabolism in human HCT116 cells assessed as quercetin-glucuronide level at 30 uM after 6 hrs by HPLC analysis; format: ADME, cell-based; settings: hct-116, 6 h; method in brief: as §1
MCF7 [11] = test: Drug metabolism in human MCF7 cells assessed as methyl quercetin level at 30 uM after 12 hrs by HPLC analysis; format: ADME, cell-based; settings: mcf7, 12 h; method in brief: as §1
MCF7 [12] = test: Metabolic stability in human MCF7 cells assessed as compound remaining at 30 uM after 12 hrs by HPLC analysis; format: ADME, cell-based; settings: mcf7, 12 h; method in brief: as §1
MCF7 [13] = test: Drug metabolism in human MCF7 cells assessed as quercetin sulfate level at 30 uM after 12 hrs by HPLC analysis; format: ADME, cell-based; settings: mcf7, 12 h; method in brief: as §1
HCT-116 [14] = test: Drug metabolism in human HCT116 cells assessed as methyl quercetin level at 30 uM after 6 hrs by HPLC analysis; format: ADME, cell-based; settings: hct-116, 6 h; method in brief: as §1
[15] = Metabolic stability in human HCT116 cells assessed as compound remaining at 30 uM after 1 hr by HPLC analysis; format: ADME, cell-based, HCT-116; settings: read-out: Stability; method in brief: as §1
MCF7 [16] = test: Drug metabolism in human MCF7 cells assessed as quercetin level at 30 uM after 12 hrs by HPLC analysis; format: ADME, cell-based; settings: mcf7, 12 h; method in brief: as §1
[17] = Metabolic stability in human HCT116 cells assessed as compound remaining at 30 uM after 6 hrs by HPLC analysis; format: ADME, cell-based, HCT-116; settings: read-out: Stability; method in brief: as §1
MCF7 [18] = test: Drug metabolism in human MCF7 cells assessed as quercetin sulfate level at 30 uM after 3 hrs by HPLC analysis; format: ADME, cell-based; settings: mcf7, 3 h; method in brief: as §1
[19] = Metabolic stability in human HCT116 cells assessed as compound remaining at 30 uM after 3 hrs by HPLC analysis; format: ADME, cell-based, HCT-116; settings: read-out: Stability; method in brief: as §1
HCT-116 [20] = test: Drug metabolism in human HCT116 cells assessed as methyl quercetin level at 30 uM after 12 hrs by HPLC analysis; format: ADME, cell-based; settings: hct-116, 12 h; method in brief: as §1
MCF7 [21] = test: Drug metabolism in human MCF7 cells assessed as quercetin-glucuronide level at 30 uM after 1 hr by HPLC analysis; format: ADME, cell-based; settings: mcf7, 1 h; method in brief: as §1
[22] = Solubility of the compound in PBS buffer at 0.5 to 300 uM; format: physicochemical; method in brief: as §2
[23] = Metabolic stability in human HCT116 cells assessed as compound remaining at 30 uM after 12 hrs by HPLC analysis; format: ADME, cell-based, HCT-116; settings: read-out: Stability; method in brief: as §1
[24] = Half life of the compound in PBS buffer at pH 7.4 at 50 uM by HPLC analysis; format: physicochemical
Method in brief: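 Compound at 50 µM in PBS pH 7.4, incubated at 37 °C. Aliquots were drawn at 0, 1, 3, 6, 12, 24, 48 and 96 h and analysed by C18 reverse-phase HPLC with an acetonitrile/0.1% formic acid gradient, detected by UV at 340 nm.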

HCT-116 [25] = test: Drug metabolism in human HCT116 cells assessed as methyl quercetin level at 30 uM after 3 hrs by HPLC analysis; format: ADME, cell-based; settings: hct-116, 3 h; method in brief: as §1
[26] = Metabolic stability in human MCF7 cells assessed as compound remaining at 30 uM after 3 hrs by HPLC analysis; format: ADME, cell-based; settings: read-out: Stability; method in brief: as §1
[27] = Drug degradation in DMEM cell-free cell culture medium assessed as formation of quercetin at 50 uM after 1 hr by HPLC analysis; format: physicochemical; method in brief: as §3
MCF7 [28] = test: Cytotoxicity against human MCF7 cells at 1 to 100 uM after 12 hrs by MTT assay; format: functional, cell-based
Method in brief: (§4)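 MCF-7 or HCT116 cells were seeded at 5×10^3 per well in DMEM with 10% FBS and grown 1 day at 37 °C, 5% CO2. Compounds in 1% DMSO were added at 1, 5, 10, 50, 100 or 250 µM. Viability was read by MTT after 12 h; each assay was done three times.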

HCT-116 [29] = test: Drug metabolism in human HCT116 cells assessed as quercetin-glucuronide level at 30 uM after 12 hrs by HPLC analysis; format: ADME, cell-based; settings: hct-116, 12 h; method in brief: as §1
HCT-116 [30] = test: Cytotoxicity against human HCT116 cells at 1 to 100 uM after 12 hrs by MTT assay; format: functional, cell-based; method in brief: as §4
MCF7 [31] = test: Drug metabolism in human MCF7 cells assessed as quercetin sulfate level at 30 uM after 1 hr by HPLC analysis; format: ADME, cell-based; settings: mcf7, 1 h; method in brief: as §1
HCT-116 [32] = test: Drug metabolism in human HCT116 cells assessed as quercetin sulfate level at 30 uM after 3 hrs by HPLC analysis; format: ADME, cell-based; settings: hct-116, 3 h; method in brief: as §1
HCT-116 [33] = test: Drug metabolism in human HCT116 cells assessed as quercetin sulfate level at 30 uM after 6 hrs by HPLC analysis; format: ADME, cell-based; settings: hct-116, 6 h; method in brief: as §1
MCF7 [34] = test: Drug metabolism in human MCF7 cells assessed as 7-O-POC-Q level at 30 uM after 6 hrs by HPLC analysis; format: ADME, cell-based; settings: mcf7, 6 h; method in brief: as §1
HCT-116 [35] = test: Drug metabolism in human HCT116 cells assessed as quercetin level at 30 uM after 6 hrs by HPLC analysis; format: ADME, cell-based; settings: hct-116, 6 h; method in brief: as §1
HCT-116 [36] = test: Drug metabolism in human HCT116 cells assessed as quercetin level at 30 uM after 3 hrs by HPLC analysis; format: ADME, cell-based; settings: hct-116, 3 h; method in brief: as §1
HCT-116 [37] = test: Drug metabolism in human HCT116 cells assessed as quercetin-glucuronide level at 30 uM after 1 hr by HPLC analysis; format: ADME, cell-based; settings: hct-116, 1 h; method in brief: as §1
[38] = Drug degradation in DMEM cell-free cell culture medium assessed as formation of 3-O-POC-Q at 50 uM after 24 hrs by HPLC analysis; format: physicochemical; method in brief: as §3
HCT-116 [39] = test: Drug metabolism in human HCT116 cells assessed as 7-O-POC-Q level at 30 uM after 6 hrs by HPLC analysis; format: ADME, cell-based; settings: hct-116, 6 h; method in brief: as §1
HCT-116 [40] = test: Drug metabolism in human HCT116 cells assessed as quercetin level at 30 uM after 1 hr by HPLC analysis; format: ADME, cell-based; settings: hct-116, 1 h; method in brief: as §1
MCF7 [41] = test: Drug metabolism in human MCF7 cells assessed as 3-O-POC-Q level at 30 uM after 12 hrs by HPLC analysis; format: ADME, cell-based; settings: mcf7, 12 h; method in brief: as §1
HCT-116 [42] = test: Drug metabolism in human HCT116 cells assessed as 7-O-POC-Q level at 30 uM after 1 hr by HPLC analysis; format: ADME, cell-based; settings: hct-116, 1 h; method in brief: as §1
MCF7 [43] = test: Drug metabolism in human MCF7 cells assessed as 7-O-POC-Q level at 30 uM after 12 hrs by HPLC analysis; format: ADME, cell-based; settings: mcf7, 12 h; method in brief: as §1
HCT-116 [44] = test: Drug metabolism in human HCT116 cells assessed as 7-O-POC-Q level at 30 uM after 12 hrs by HPLC analysis; format: ADME, cell-based; settings: hct-116, 12 h; method in brief: as §1
MCF7 [45] = test: Drug metabolism in human MCF7 cells assessed as 7-O-POC-Q level at 30 uM after 3 hrs by HPLC analysis; format: ADME, cell-based; settings: mcf7, 3 h; method in brief: as §1
HCT-116 [46] = test: Drug metabolism in human HCT116 cells assessed as quercetin sulfate level at 30 uM after 12 hrs by HPLC analysis; format: ADME, cell-based; settings: hct-116, 12 h; method in brief: as §1
HCT-116 [47] = test: Drug metabolism in human HCT116 cells assessed as 7-O-POC-Q level at 30 uM after 3 hrs by HPLC analysis; format: ADME, cell-based; settings: hct-116, 3 h; method in brief: as §1

remaining at 1 h, 30 µM [1]	Stability (HCT-116 [2])	solubility [4]	Stability (MCF7 [5])	Stability (HCT-116 [6])	half-life at 50 µM [7]	remaining at 6 h, 30 µM [8]	Stability (HCT-116 [10])	Stability (MCF7 [12])	Stability (MCF7 [13])	remaining at 1 h, 30 µM [15]	Stability (MCF7 [16])	remaining at 6 h, 30 µM [17]	remaining at 3 h, 30 µM [19]	solubility [22]	remaining at 12 h, 30 µM [23]	half-life at 50 µM [24]	remaining at 3 h, 30 µM [26]	Stability (HCT-116 [29])	SMILES	Activity (MCF7 [28])	also measured
51%	Stable	soluble	Stable	Stable	1 h	2%	Stable	Stable	Stable	65%	Stable	18%	34%	Insoluble	12%	> 96 h	6%	Stable	CC(C)OC(=O)OCOc1cc(O)c2c(=O)c(O)c(-c3ccc(O)c(O)c3)oc2c1	Active	Stability (HCT-116 [3]): Stable; Stability (MCF7 [9]): Stable; Stability (MCF7 [11]): Stable; Stability (HCT-116 [14]): Stable; Stability (MCF7 [18]): Stable; Stability (HCT-116 [20]): Stable; Stability (MCF7 [21]): Stable; Stability (HCT-116 [25]): Stable; Drug degradation [27]: Active; Activity (HCT-116 [30]): Active; Stability (MCF7 [31]): Stable
25%	Stable	soluble	Stable	Stable	24 h	1%	Stable	Stable	Stable	64%	Stable	20%	47%	Insoluble	3%	> 96 h	6%	Stable	CC(C)OC(=O)OCOc1cc(O)c2c(=O)c(OCOC(=O)OC(C)C)c(-c3ccc(O)c(O)c3)oc2c1	Active	Stability (HCT-116 [32]): Stable; Stability (HCT-116 [33]): Stable; Stability (MCF7 [34]): Stable; Stability (HCT-116 [35]): Stable; Stability (HCT-116 [36]): Stable; Stability (HCT-116 [37]): Stable; Drug degradation [38]: Active; Stability (HCT-116 [39]): Stable; Stability (HCT-116 [40]): Stable; Stability (MCF7 [41]): Stable; Stability (HCT-116 [42]): Stable; Stability (MCF7 [43]): Stable; Stability (HCT-116 [44]): Stable; Stability (MCF7 [45]): Stable; Stability (HCT-116 [46]): Stable; Stability (HCT-116 [47]): Stable; Activity (HCT-116 [30]): Active; Stability (MCF7 [31]): Stable
